Assay results taken from article PMC4201344 (ACS Chemical Biology, 2014).
Substitutions are numbered along the chain they refer to. Entries after “also recorded” stand apart in the source; their conditions may differ.

Assays:
GluClα receptor = GluClα receptor (Caenorhabditis elegans, UniProt G5EBR3); settings: in the absence of ivermectin, Xenopus laevis oocytes; cited from earlier work
[1] = tested on: GluClβ with α signal peptide, T6′S, F96TAG F1–Phe; test: two-electrode voltage clamp, Xenopus laevis oocytes, nonsense suppression; format: cell-based, C. elegans; settings: glutamate
[2] = tested on: GluClβ with α signal peptide, T6′S, F96TAG F3–Phe; test: as above; format: cell-based, C. elegans; settings: glutamate
GluClβ T6′S, Q174A = GluClβ T6′S, Q174A (Caenorhabditis elegans, UniProt Q17328, Q200A/T283S); test: two-electrode voltage clamp, Xenopus laevis oocytes; format: cell-based, C. elegans; settings: glutamate
Sequence of GluClβ T6′S, Q174A (Q17328 23-434 Q200A/T283S): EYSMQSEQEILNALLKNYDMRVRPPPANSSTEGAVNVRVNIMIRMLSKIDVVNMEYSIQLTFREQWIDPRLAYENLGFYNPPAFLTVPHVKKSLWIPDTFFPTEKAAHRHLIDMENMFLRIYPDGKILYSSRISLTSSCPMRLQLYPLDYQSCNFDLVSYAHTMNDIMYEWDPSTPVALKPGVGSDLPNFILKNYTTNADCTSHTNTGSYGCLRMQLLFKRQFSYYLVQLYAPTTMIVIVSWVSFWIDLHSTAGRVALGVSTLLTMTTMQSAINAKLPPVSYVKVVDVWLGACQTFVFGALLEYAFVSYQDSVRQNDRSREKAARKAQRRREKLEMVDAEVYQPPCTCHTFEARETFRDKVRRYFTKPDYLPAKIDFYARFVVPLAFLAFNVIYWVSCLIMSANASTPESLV

GluClβ T6′S, R40E = GluClβ T6′S, R40E (Caenorhabditis elegans, UniProt Q17328, R66E/T283S); test: two-electrode voltage clamp, Xenopus laevis oocytes; format: cell-based, C. elegans; settings: glutamate
Sequence of GluClβ T6′S, R40E (Q17328 23-434 R66E/T283S): as the sequence (Q17328 23-434 Q200A/T283S) above, with R44E, A178Q counted along it
In short: (§1)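 C. elegans GluClβ (mammalian codon-optimised) in pGEMhe, mutated by QuikChange; T7 mRNA. […] Voltage clamp at −60 mV in Ca-free ND96, pH 7.5. […] Peak currents taken from baseline, normalised, averaged per concentration, and fit to Hill equation (EC50, nH).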

GluClβ T6′S, S126A/Y156F = GluClβ T6′S, S126A/Y156F (Caenorhabditis elegans, UniProt Q17328, S152A/T283S/Y182F); test: as above; format: cell-based, C. elegans; settings: glutamate
Sequence of GluClβ T6′S, S126A/Y156F (Q17328 23-434 S152A/Y182F/T283S): as the sequence (Q17328 23-434 Q200A/T283S) above, with S130A, Y160F, A178Q counted along it
In short: as §1

[3] = target: T1, GluClβ with α signal peptide, T6′S, Y156TAG Phe (Caenorhabditis elegans, UniProt Q17328, T283S/Y182F); test: two-electrode voltage clamp, Xenopus laevis oocytes, nonsense suppression; format: cell-based, C. elegans; settings: glutamate
T1 sequence (Q17328 23-434 Y182F/T283S): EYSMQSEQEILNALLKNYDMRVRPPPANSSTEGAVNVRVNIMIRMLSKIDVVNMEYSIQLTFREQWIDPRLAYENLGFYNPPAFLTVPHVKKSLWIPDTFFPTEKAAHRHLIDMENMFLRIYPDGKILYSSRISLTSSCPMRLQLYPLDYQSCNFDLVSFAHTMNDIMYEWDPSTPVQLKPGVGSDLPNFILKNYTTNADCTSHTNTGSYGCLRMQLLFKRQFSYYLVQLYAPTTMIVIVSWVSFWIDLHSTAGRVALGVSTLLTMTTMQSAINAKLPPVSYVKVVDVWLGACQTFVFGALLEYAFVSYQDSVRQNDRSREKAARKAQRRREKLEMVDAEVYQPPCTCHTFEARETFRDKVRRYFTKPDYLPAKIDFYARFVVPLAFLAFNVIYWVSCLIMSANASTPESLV
In short: (§2)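 Site-specific TAG codon, read by 74mer THG73 tRNA ligated to dCA-acylated amino acid; NVOC removed by 5 min xenon-lamp irradiation just before injection. Oocytes coinjected with 37.5 ng mRNA plus ~1 μg/μL tRNA at 48 and 24 h pre-recording; unacylated 76mer tRNA served as read-through control.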

GluClβ T10′A = target: T2, GluClβ T10′A (Caenorhabditis elegans, UniProt Q17328, T287A); test: two-electrode voltage clamp, Xenopus laevis oocytes; format: cell-based, C. elegans
T2 sequence (Q17328 23-434 T287A): T1 sequence (Q17328 23-434 Y182F/T283S) with F160Y, S261T, T265A

[4] = tested on: GluClβ with α signal peptide, T6′S, Y156TAG OMe–Phe; test: two-electrode voltage clamp, Xenopus laevis oocytes, nonsense suppression; format: cell-based, C. elegans; settings: glutamate
In short: as §2

GluClβ T6′S, T203A/Y206F = target: T3, GluClβ T6′S, T203A/Y206F (Caenorhabditis elegans, UniProt Q17328, T229A/T283S/Y232F); test: two-electrode voltage clamp, Xenopus laevis oocytes; format: cell-based, C. elegans
T3 sequence (Q17328 23-434 T229A/Y232F/T283S): T1 sequence (Q17328 23-434 Y182F/T283S) with F160Y, T207A, Y210F

GluClβ L9′F = GluClβ L9′F (Caenorhabditis elegans, UniProt Q17328, L286F); test: two-electrode voltage clamp, Xenopus laevis oocytes; format: cell-based, C. elegans; settings: glutamate
Sequence of GluClβ L9′F (Q17328 23-434 L286F): as the sequence (Q17328 23-434 Q200A/T283S) above, with A178Q, S261T, L264F counted along it
In short: as §1

[5] = tested on: GluClβ with α signal peptide, T6′S, Y156TAG F1–Phe; test: two-electrode voltage clamp, Xenopus laevis oocytes, nonsense suppression; format: cell-based, C. elegans; settings: glutamate
[6] = target: GluClβ with α signal peptide (no T6′S) (Caenorhabditis elegans, UniProt Q17328); test: two-electrode voltage clamp, Xenopus laevis oocytes; format: cell-based, C. elegans; settings: α signal peptide chimera vs wild type
Sequence of GluClβ with α signal peptide (no T6′S) (Q17328 23-434): as the sequence (Q17328 23-434 Q200A/T283S) above, with A178Q, S261T counted along it

Sequence of GluClα receptor (G5EBR3 21-461): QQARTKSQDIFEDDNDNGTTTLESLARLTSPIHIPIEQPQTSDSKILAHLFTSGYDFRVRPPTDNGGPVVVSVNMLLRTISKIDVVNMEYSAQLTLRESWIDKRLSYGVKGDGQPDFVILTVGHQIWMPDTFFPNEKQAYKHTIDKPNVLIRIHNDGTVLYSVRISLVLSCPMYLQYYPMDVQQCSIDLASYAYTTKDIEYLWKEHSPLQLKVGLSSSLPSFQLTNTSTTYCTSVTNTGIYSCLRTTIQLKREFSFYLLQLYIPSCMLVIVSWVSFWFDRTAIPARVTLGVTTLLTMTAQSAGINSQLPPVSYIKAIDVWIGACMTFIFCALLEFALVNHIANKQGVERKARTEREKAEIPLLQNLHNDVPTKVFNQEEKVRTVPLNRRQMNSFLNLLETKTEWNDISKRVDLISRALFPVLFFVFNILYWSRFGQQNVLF

For N[C@@H](CCC(=O)O)C(=O)O [glutamate], the activation by glutamate (GluClα receptor) is given as “not activated”, the EC50 [1] is given as 80 ± 2 µM and the Hill [1] is given as 2.8 ± 0.2. For the same compound, the Imax [1] was 0.1–0.5 μA, the EC50 [2] was 39 ± 1 µM and the Hill [2] was 2.4 ± 0.2. The Imax [2] was 0.06–0.6 μA, the EC50 (GluClβ T6′S, Q174A) was 110 ± 10 µM and the Hill (GluClβ T6′S, Q174A) was 2.4 ± 0.2. For the same compound, the EC50 (GluClβ T6′S, R40E) was “nonfunctional; also recorded: no response”, the EC50 (GluClβ T6′S, S126A/Y156F) was “no response” and the EC50 [3] was 17000 ± 1000 µM. The Hill [3] was 1.7 ± 0.1, the Imax [3] was 1–4 μA and the EC50 (GluClβ T10′A; glutamate) was 13 ± 1 µM. The Hill (GluClβ T10′A; glutamate) was 2.8 ± 0.1, the Imax (GluClβ T10′A; glutamate) was 2–28 μA and the “increase in receptor sensitivity” value (GluClβ T10′A; vs WT) was 27 fold. For the same compound, the EC50 [4] was “nonfunctional; also recorded: no response”, the EC50 (GluClβ T6′S, T203A/Y206F; glutamate) was 210 ± 10 µM and the Hill (GluClβ T6′S, T203A/Y206F; glutamate) was 2.2 ± 0.1. The Ω (GluClβ T6′S, T203A/Y206F; mutant cycle analysis T203A, Y206F) was 1/37, the ΔΔG (GluClβ T6′S, T203A/Y206F; mutant cycle analysis, coupling T203A/Y206F) was 2.1 kcal/mol and the EC50 (GluClβ L9′F) was “constitutively active”. The EC50 [5] was 14000 ± 1000 µM, the Hill [5] was 2.0 ± 0.1 and the Imax [5] was 0.1–5 μA. For the same compound, the “increase in EC50” value [6] was less than 3 fold.
